ChEMBL document CHEMBL1240362, “Intrapulmonary pharmacokinetics of S-013420, a novel bicyclolide antibacterial, in healthy Japanese subjects” (Antimicrob Agents Chemother, 2010)
Values after ≈ are worked out from the molar mass of the structure shown.

Legend:
Homo sapiens [1] = assay: Toxicity in healthy human assessed as lymphocytes count in bronchoalveolar fluid at […], po administered as single dose after 8 hrs; assay type: organism-based, Lung; parameters: route oral; settings: in vivo
In short: (§1)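 Healthy Japanese male never-smokers, aged 20 to 45 years with normal BMI, got one open-label oral 400 mg suspension dose. Four subjects per time group had one fiber-optic bronchoscopic BAL at the assigned post-dose time. The first aliquot was discarded and the last three were pooled. BAL fluid was held on ice and spun at 400 × g for 5 min at 4°C. Pellet cells were counted by hemocytometer, with a differential count on a stained cytocentrifuge preparation.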

Homo sapiens [2] = assay: Toxicity in healthy human assessed as lymphocytes count in bronchoalveolar fluid at […], po administered as single dose after 10 hrs; assay type: organism-based, Lung; parameters: route oral; settings: in vivo; in short: as §1
Homo sapiens [3] = assay: Toxicity in healthy human assessed as lymphocytes count in bronchoalveolar fluid at […], po administered as single dose after 24 hrs; assay type: organism-based, Lung; parameters: route oral; settings: in vivo; in short: as §1
[4] = Plasma concentration in healthy human at […], po after 8 hrs; assay type: ADME, organism-based; parameters: route oral
In short: (§2)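 Healthy nonsmoking Japanese men, 20-45 y, given one oral 400 mg suspension dose. Blood drawn at 0-72 h, spun at 1,600 × g for 10 min at 4°C, plasma kept at −20°C. Drug measured by validated LC/MS/MS, linear 0.005-5 μg/ml. Values are mean ± SD, n = 28. Cmax, Tmax and t1/2,z are model-independent; AUC0-24 by trapezoidal method.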

[5] = Plasma concentration in healthy human at […], po after 10 hrs; assay type: ADME, organism-based; parameters: route oral; in short: as §2
[6] = Plasma concentration in healthy human at […], po after 24 hrs; assay type: ADME, organism-based; parameters: route oral; in short: as §2
[7] = Drug level in epithelial lining fluid of healthy human at […] administered as single dose after 2 hrs; assay type: ADME, organism-based; parameters: route oral; settings: po, read-out: Drug uptake
In short: (§3)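 Four healthy male volunteers per BAL time (2-24 h) after one oral 400 mg suspension dose. Single bronchoscopic lavage; first aliquot discarded, next three pooled. Supernatant separated at 400 × g, 5 min, 4°C, and drug assayed by LC/MS/MS. ELF level = CBAL × urea plasma/urea BAL, with urea corrected for blood contamination via RBC ratio. PK parameters are model-independent, based on the mean concentration at each time.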

[8] = Drug level in epithelial lining fluid of healthy human at […], po administered as single dose after 4 hrs; assay type: ADME, organism-based; parameters: route oral; settings: read-out: Drug uptake; in short: as §3
[9] = Drug level in epithelial lining fluid of healthy human at […], po administered as single dose after 8 hrs; assay type: ADME, organism-based; parameters: route oral; settings: read-out: Drug uptake; in short: as §3
[10] = Drug level in epithelial lining fluid of healthy human at […], po administered as single dose after 12 hrs; assay type: ADME, organism-based; parameters: route oral; settings: read-out: Drug uptake; in short: as §3
[11] = Drug level in alveolar macrophages of healthy human at […], po administered as single dose after 4 hrs; assay type: ADME, organism-based, Macrophage; parameters: route oral; settings: read-out: Drug uptake
In short: (§4)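 One oral 400 mg suspension dose; four volunteers lavaged at each time (2-24 h). Cell pellet from the pooled 2nd-4th aspirates was counted (hemocytometer, stained cytospin differential). Drug in cell suspension measured by HPLC, divided by AM volume assuming 2.42 μl/10^6 cells. Cmax and Tmax are model-independent, based on mean concentrations at each time.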

[12] = Drug level in alveolar macrophages of healthy human at […], po administered as single dose after 6 hrs; assay type: ADME, organism-based, Macrophage; parameters: route oral; settings: read-out: Drug uptake; in short: as §4
[13] = Drug level in alveolar macrophages of healthy human at […], po administered as single dose after 8 hrs; assay type: ADME, organism-based, Macrophage; parameters: route oral; settings: read-out: Drug uptake; in short: as §4
[14] = Drug level in alveolar macrophages of healthy human at […], po administered as single dose after 10 hrs; assay type: ADME, organism-based, Macrophage; parameters: route oral; settings: read-out: Drug uptake; in short: as §4
[15] = Drug level in alveolar macrophages of healthy human at […], po administered as single dose after 12 hrs; assay type: ADME, organism-based, Macrophage; parameters: route oral; settings: read-out: Drug uptake; in short: as §4
[16] = Drug level in alveolar macrophages of healthy human at […], po administered as single dose after 24 hrs; assay type: ADME, organism-based, Macrophage; parameters: route oral; settings: read-out: Drug uptake; in short: as §4
[17] = Ratio of drug level in epithelial lining fluid to plasma in healthy human at […], po administered as single dose after 4 hrs; assay type: ADME, organism-based; parameters: route oral
In short: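 For each subject, ELF or AM drug level after the single oral 400 mg dose is divided by the plasma level sampled at the BAL time (2-24 h). Ratios are summarized per four-subject group.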

Moraxella catarrhalis = assay: Antimicrobial activity against Moraxella catarrhalis; assay type: functional
Streptococcus pyogenes = assay: Antimicrobial activity against Streptococcus pyogenes; assay type: functional
[18] = Ratio of AUC (0 to 24 hrs) in […] healthy epithelial lining fluid to MIC90 for erythromycin-susceptible Staphylococcus aureus; assay type: functional
[19] = Ratio of AUC (0 to 24 hrs) in […] healthy epithelial lining fluid to MIC90 for Haemophilus influenzae; assay type: functional
[20] = Ratio of AUC (0 to 24 hrs) in […] healthy epithelial lining fluid to MIC90 for Moraxella catarrhalis; assay type: functional
[21] = Tmax in alveolar macrophages of healthy human at 400 mg, po administered as single dose
[22] = Cmax in epithelial lining fluid of healthy human at 400 mg, po administered as single dose
[23] = Ratio of drug level in alveolar macrophages to plasma in healthy human at 400 mg, po administered as single dose after 2 hrs
[24] = Ratio of drug level in alveolar macrophages to plasma in healthy human at 400 mg, po administered as single dose after 24 hrs
[25] = AUC (0 to 24 hrs) in epithelial lining fluid of healthy human at 400 mg, po administered as single dose by linear trapezoidal method
Homo sapiens [26] = assay: Toxicity in healthy human assessed as eosinophil count in bronchoalveolar fluid at 400 mg, po administered as single dose after 8 hrs; settings: in vivo
[27] = Ratio of alveolar macrophages AUC (0 to 24 hrs) to plasma AUC (0 to 24 hrs) in healthy human at 400 mg, po administered as single dose
[28] = Ratio of epithelial lining fluid AUC (0 to 24 hrs) to plasma AUC (0 to 24 hrs) in healthy human at 400 mg, po administered as single dose
Homo sapiens [29] = assay: Toxicity in healthy human assessed as other cellular fractions in bronchoalveolar fluid at 400 mg, po administered as single dose after 4 hrs; settings: in vivo
Homo sapiens [30] = assay: Toxicity in healthy human assessed as alveolar macrophage count in bronchoalveolar fluid at 400 mg, po administered as single dose after 2 hrs; settings: in vivo
Homo sapiens [31] = assay: Toxicity in healthy human assessed as alveolar macrophage count in bronchoalveolar fluid at 400 mg, po administered as single dose after 10 hrs; settings: in vivo
Homo sapiens [32] = assay: Toxicity in healthy human assessed as alveolar macrophage count in bronchoalveolar fluid at 400 mg, po administered as single dose after 12 hrs; settings: in vivo
Homo sapiens [33] = assay: Toxicity in healthy human assessed as alveolar macrophage count in bronchoalveolar fluid at 400 mg, po administered as single dose after 24 hrs; settings: in vivo

concentration at 8 h [4]: 441 ng/mL
concentration at 10 h [5]: 429 ng/mL
concentration at 24 h [6]: 315 ng/mL
concentration at 2 h [7]: 16700 ng/mL
concentration at 4 h [8]: 13700 ng/mL
concentration at 8 h [9]: 11400 ng/mL
concentration at 12 h [10]: 5800 ng/mL
concentration at 4 h [11]: 116000 ng/mL
concentration at 6 h [12]: 100000 ng/mL
concentration at 8 h [13]: 125000 ng/mL
concentration at 10 h [14]: 108000 ng/mL
concentration at 12 h [15]: 176000 ng/mL
concentration at 24 h [16]: 68000 ng/mL
Kp at 4 h [17]: 24.8
MIC90 (Moraxella catarrhalis): 0.5 µg/mL (≈ 0.595 µM)
MIC90 (Streptococcus pyogenes): ≤ 0.063 µg/mL
Tmax [21]: 12 h
Cmax [22]: 16800 ng/mL
Kp at 2 h [23]: 93
Kp at 24 h [24]: 232
AUC(0-t) at 24 h [25]: 212 µg·h/mL
Kp [27]: 245
Kp [28]: 20.3
SMILES: CC[C@H]1OC(=O)[C@H](C)C(=O)[C@H](C)[C@@H](O[C@@H]2O[C@H](C)C[C@H](N(C)C)[C@H]2O)[C@@]2(C)C[C@@H](C)/C(=N\C(C)=O)[C@H](C)[C@@H](OC/C(=N\OCc3ccc(-n4cccn4)nc3)CO2)[C@]1(C)O [MODITHROMYCIN]
Activity (Homo sapiens [1]): 9.3%
Activity (Homo sapiens [2]): 13.6%
Activity (Homo sapiens [3]): 10.8%
RatioAUC/MIC [18]: 849.6
RatioAUC/MIC [19]: 26.6
RatioAUC/MIC [20]: 424.8
Activity (Homo sapiens [26]): 0.3%
Activity (Homo sapiens [29]): 0%
Activity (Homo sapiens [30]): 84.8%
Activity (Homo sapiens [31]): 85.8%
Activity (Homo sapiens [32]): 85.9%
Activity (Homo sapiens [33]): 89.3%
